Screening data (PubChem BioAssay)
SF-1 act = activators of human nuclear receptor SF-1. activation, % at 10 µM. CHO-K1 Gal4-SF-1 LBD luciferase reporter; % increase over DMSO SF-1-specific signal. hit rate 1.9% among 65,000. Q13285;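 active = activation above the mean activation of all tested compounds plus 3 SD, cut at about 50% in these data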
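Material: CHO-K1 cells with Gal4–hSF-1 LBD chimera plus Gal4-driven luciferase / Input: 4,000 CHO-K1 cells per well / Incubation: compound exposure 20 h at 37 °C / Signal: luminescence read 15 min after SteadyLite luciferase reagent, after room-temperature equilibration / Read-out: percent activation versus DMSO / Benchmarks: DMSO negative control and −SF1 background wells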
PKA inh = PKA (human) kinase inhibition | P17612 | PKA Kemptide phosphorylation, Kinase-Glo ATP luminescence | inhibition, % at 6 µM | hit rate 0.1% among 65,000;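 active = inhibition above the screen-wide mean inhibition plus 3 SD, cut at about 21% in these data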
ROCK2 inh = blocks human Rho kinase 2 activity; O75116; purified ROCK2, Kinase-Glo ATP depletion luminescence; inhibition, % at 6 µM; hit rate 0.35% among 60,000;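 active = inhibition above the screen-wide mean inhibition plus 3 SD, cut at about 18% in these data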
JNK3 inh = inhibitors of human JNK3 kinase | P53779 | purified JNK3 kinase activity, HTS | inhibition, % at 8 µM | hit rate 0.61% among 60,000 | AID 746; in the data active = inhibition above about 17%
WNV NS2B-NS3 inh = blocks West Nile virus NS2B-NS3 protease activity | P06935 | WNV NS2B-NS3 protease, fluorogenic substrate Ex360/Em465; stronger effect = lower value | z-score (test concentration not listed) | hit rate 0.18% among 65,000 | AID 577; in the data active = z-score below about -3
RORa activator = RORA (human) activation. hit rate 1.5% among 65,000. CHO-K1 Gal4-RORA LBD luciferase reporter, luminescence; percent increase over mock-subtracted basal signal. activation, % at 10 µM. AID 560. P35398;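 active = activation above the mean of all tested compounds plus 3 SD, cut at about 49% in these data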
Target sequence (P35398 whole entry, looked up, the tested form may be a part): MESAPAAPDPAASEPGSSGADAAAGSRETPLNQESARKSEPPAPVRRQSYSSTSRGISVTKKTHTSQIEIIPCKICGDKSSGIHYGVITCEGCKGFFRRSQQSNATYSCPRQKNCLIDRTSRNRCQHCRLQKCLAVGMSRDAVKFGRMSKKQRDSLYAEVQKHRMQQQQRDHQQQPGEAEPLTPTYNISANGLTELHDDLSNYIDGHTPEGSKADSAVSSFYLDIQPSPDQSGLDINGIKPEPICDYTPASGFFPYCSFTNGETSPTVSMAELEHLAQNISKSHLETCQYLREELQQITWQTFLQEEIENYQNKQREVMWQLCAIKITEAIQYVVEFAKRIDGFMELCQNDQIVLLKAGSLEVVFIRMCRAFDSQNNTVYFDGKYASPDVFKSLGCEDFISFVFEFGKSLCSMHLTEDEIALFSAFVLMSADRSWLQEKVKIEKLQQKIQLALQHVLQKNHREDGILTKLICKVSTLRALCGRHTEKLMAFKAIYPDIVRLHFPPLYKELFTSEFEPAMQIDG
Numbers stand for hits. Only some compounds are listed: those with a hit (about 3.4% of all), similar ones and a draw of the others.

Screening O=C(NC1CCCCCC1)C1CC(=O)N(Cc2ccccc2)C1 (stereo not given) returned SF-1 act inactive, PKA inh inactive, ROCK2 inh inactive, JNK3 inh inactive, WNV NS2B-NS3 inh inactive and RORa activator inactive.
O=C(Nc1ccc2c(c1)OCO2)N1CCN(C(=O)C2CCCO2)CC1 (stereo not given) was read as SF-1 act inactive, PKA inh inactive, ROCK2 inh inactive, JNK3 inh inactive, WNV NS2B-NS3 inh inactive and RORa activator inactive.
OC1CCCCC1Sc1nc2ccccc2s1 (stereo not given) was read as SF-1 act 59.0, PKA inh inactive, ROCK2 inh inactive, JNK3 inh inactive, WNV NS2B-NS3 inh inactive and RORa activator inactive.
For Cn1c(Cn2c(=O)sc3ccccc32)nnc1SCC(=O)Nc1ccc2c(c1)OCO2 the results were SF-1 act inactive, PKA inh inactive, ROCK2 inh inactive, JNK3 inh inactive, WNV NS2B-NS3 inh inactive and RORa activator inactive.
For O=C(Nc1nc2ccc(Cl)cc2s1)c1ccc(Br)o1 the results were SF-1 act inactive, PKA inh inactive, ROCK2 inh inactive, JNK3 inh inactive, WNV NS2B-NS3 inh inactive and RORa activator 54.
O=C1CCCCCN1Cc1nnc(SCc2nc3ccccc3s2)n1-c1ccccn1 was read as SF-1 act 79, PKA inh inactive, WNV NS2B-NS3 inh inactive and RORa activator 61.
`Cc1ccc(-n2ncc3c(=O)n(CC(=O)NC4CCCCC4)cnc32)cc1C` gave SF-1 act inactive, PKA inh inactive, ROCK2 inh inactive, JNK3 inh inactive, WNV NS2B-NS3 inh inactive and RORa activator inactive.
Screening Cc1cc(NC(=O)COC(=O)C(Nc2ccc(C(F)(F)F)cc2Cl)C(C)C)no1 (stereo not given) returned SF-1 act inactive, PKA inh inactive, ROCK2 inh inactive, JNK3 inh inactive, WNV NS2B-NS3 inh inactive and RORa activator inactive.
For O=C(CNC(=O)c1ccccc1C(=O)O)c1ccccc1 the results were SF-1 act 55.6, PKA inh inactive, ROCK2 inh inactive, JNK3 inh inactive, WNV NS2B-NS3 inh inactive and RORa activator inactive.
`Brc1ccc(-c2cnc(-c3cccs3)o2)cc1` gave SF-1 act 51.9, PKA inh inactive, ROCK2 inh inactive, JNK3 inh inactive, WNV NS2B-NS3 inh inactive and RORa activator inactive.
`Cn1cccc1Cc1nnc(SCC(=O)Nc2ccc3c(c2)OCCO3)n1CCc1ccccc1` gave SF-1 act inactive, PKA inh inactive, ROCK2 inh inactive, JNK3 inh inactive, WNV NS2B-NS3 inh inactive and RORa activator inactive.
For CCC1CCCCN1C(=O)CSc1nc(N)c(NC(=O)c2ccc(OC)c(OC)c2)c(=O)[nH]1 (stereo not given) the results were SF-1 act inactive, PKA inh inactive, ROCK2 inh inactive, JNK3 inh inactive, WNV NS2B-NS3 inh inactive and RORa activator inactive.
`NC(=O)NC1CCCc2c1[nH]c1ccc(Cl)cc21` (stereo not given) gave SF-1 act inactive, PKA inh inactive, ROCK2 inh inactive, JNK3 inh inactive, WNV NS2B-NS3 inh -3 and RORa activator inactive.
Screening Cn1c(C(=O)NCc2ccco2)cc2c(=O)[nH]c3ccccc3c21 returned SF-1 act inactive, PKA inh inactive, ROCK2 inh inactive, JNK3 inh 47, WNV NS2B-NS3 inh inactive and RORa activator inactive.
For CCCc1cc(=O)n2[nH]c(-c3ccc(C)cc3)cc2n1 the results were SF-1 act inactive, PKA inh inactive, ROCK2 inh inactive, JNK3 inh inactive, WNV NS2B-NS3 inh inactive and RORa activator 78.9.
Screening COc1ccc(N2CCN(CCCNS(=O)(=O)c3c(C)noc3/C=C/N(C)C)CC2)cc1 returned SF-1 act inactive, PKA inh inactive, ROCK2 inh inactive, JNK3 inh inactive, WNV NS2B-NS3 inh inactive and RORa activator inactive.
Screening O=c1oc2ccccc2n1CSc1nc2ccccc2s1 returned SF-1 act 52, PKA inh inactive, ROCK2 inh inactive, JNK3 inh inactive, WNV NS2B-NS3 inh inactive and RORa activator 66.
Screening CCC(=O)Nc1nc2cc(OC)ccc2s1 returned SF-1 act inactive, PKA inh inactive, ROCK2 inh inactive, JNK3 inh inactive, WNV NS2B-NS3 inh inactive and RORa activator inactive.
Screening CC(C)(C)C1CCc2[nH]c3ccccc3c(=O)c2C1 (stereo not given) returned SF-1 act 56, PKA inh inactive, ROCK2 inh inactive, JNK3 inh inactive, WNV NS2B-NS3 inh inactive and RORa activator 98.
Screening CC(C)(C)n1ncc2c(=O)n(CC(=O)Nc3ccccc3)cnc21 returned SF-1 act inactive, PKA inh inactive, ROCK2 inh inactive, JNK3 inh inactive, WNV NS2B-NS3 inh inactive and RORa activator inactive.
Screening Cc1occc1C(=O)Nc1ccc2c(c1)CCC2 returned SF-1 act 75, PKA inh inactive, ROCK2 inh inactive, JNK3 inh inactive, WNV NS2B-NS3 inh inactive and RORa activator 55.
Screening O=C1C(C2=C(O)c3ccccc3C2=O)=Nc2ccccc21 returned SF-1 act inactive, PKA inh inactive, ROCK2 inh inactive, JNK3 inh inactive, WNV NS2B-NS3 inh inactive and RORa activator inactive.
Screening CCC(=O)c1cc(F)c(N2CCN(C(=O)Cc3ccccc3)CC2)cc1C returned SF-1 act inactive, PKA inh inactive, ROCK2 inh inactive, JNK3 inh inactive, WNV NS2B-NS3 inh inactive and RORa activator inactive.
`O=C(CSc1nnc(-c2ccco2)n1Cc1ccccc1)c1ccccc1` gave SF-1 act 51, PKA inh inactive, ROCK2 inh inactive, JNK3 inh inactive, WNV NS2B-NS3 inh inactive and RORa activator 49.
`Cc1ccc(C(=O)Nc2ccc3c(c2)CCC3)o1` gave SF-1 act 59, PKA inh inactive, ROCK2 inh inactive, JNK3 inh inactive, WNV NS2B-NS3 inh inactive and RORa activator inactive.
Screening CC(=O)c1ccc(OCCCC(=O)OCC(=O)N2CCN(c3ccccc3)CC2)cc1 returned SF-1 act inactive, PKA inh inactive, ROCK2 inh inactive, JNK3 inh inactive, WNV NS2B-NS3 inh inactive and RORa activator inactive.
Screening COc1ccc(-c2coc3cc(O)ccc3c2=O)cc1OC returned SF-1 act inactive, PKA inh inactive, ROCK2 inh inactive, JNK3 inh inactive, WNV NS2B-NS3 inh inactive and RORa activator 78.
CC(C)NC(=O)NC(=O)COc1ncnc2sccc12 was read as SF-1 act inactive, PKA inh inactive, WNV NS2B-NS3 inh inactive and RORa activator inactive.
For CC(C)(C)n1ncc2c(=O)n(CC(=O)OCc3ccccc3)cnc21 the results were SF-1 act inactive, PKA inh inactive, ROCK2 inh inactive, JNK3 inh inactive, WNV NS2B-NS3 inh inactive and RORa activator inactive.
Screening CC(=O)NCc1cn2c(C)csc2n1 returned SF-1 act inactive, PKA inh inactive, ROCK2 inh inactive, JNK3 inh inactive, WNV NS2B-NS3 inh inactive and RORa activator inactive.
For CCSc1nnc(NC(=O)c2ccccc2)s1 the results were SF-1 act inactive, PKA inh inactive, ROCK2 inh inactive, JNK3 inh inactive, WNV NS2B-NS3 inh inactive and RORa activator 66.
